Results published in ChEMBL document CHEMBL3102760, “Novel PARP-1 inhibitors based on a 2-propanoyl-3H-quinazolin-4-one scaffold” (Bioorg Med Chem Lett, 2014).
pEC50, pIC50: −log10 of the molar value.

Key:
[1] = molecular target: T1, Poly [ADP-ribose] polymerase 1 (Homo sapiens, UniProt P09874); test: Inhibition of GST-tagged recombinant human PARP-1 expressed in Escherichia coli after 30 mins by fluorescence-based assay
[2] = Activity at P-gp (unknown origin); format: ADME; settings: human
[3] = system: Mus musculus; test: Toxicity in SCID beige mouse xenografted with human MX1 cells assessed as body weight loss at 200 mg/kg, ip administered qd for 5 days per week up to 3 weeks relative to control; format: organism-based; design: dose 200 mg/kg, route intraperitoneal; settings: in vivo
Summary of the method: (§1)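 MX1 breast carcinoma cells were xenografted into athymic SCID beige mice, with dosing starting 7 days after tumor injection. Compound was given intraperitoneally at 200 mg/10 mL/kg, schedule qdx5/wx3w, versus a vehicle group; 8 mice per group. Tumor volume and body weight loss were read at day +38. Tumor volume was compared with the vehicle group by Mann-Whitney test.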

[4] = Growth inhibition of human MDA-MB-436 cells after 7 days by SRB assay; settings: MDA-MB-436, 7 days
[5] = Ratio of drug level in blood to plasma (unknown origin) after 60 mins; format: ADME; settings: blood and plasma
[6] = Metabolic stability in human plasma assessed as compound recovery after 2 hrs; format: ADME, cell-free; settings: read-out: Drug recovery
[7] = system: Mus musculus; test: Toxicity in SCID beige mouse xenografted with human MX1 cells assessed as lethality at 200 mg/kg, ip administered qd for 5 days per week up to 3 weeks; format: organism-based; design: dose 200 mg/kg, route intraperitoneal; settings: in vivo
Summary of the method: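 Athymic SCID beige mice carrying MX1 breast carcinoma xenografts (BRCA1 deletion, BRCA2 mutation), 8 per group. Treatment began 7 days after tumour cell injection: ip at 200 mg/kg in 10 mL/kg, once daily 5 days/week for 3 weeks, with a vehicle-treated control group. Lethality was scored as deaths per group. Body-weight loss % was recorded alongside, and tumour volume was measured at day +38.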

[8] = system: MX1; test: Antitumor activity against human MX1 cells xenografted in SCID beige mouse assessed as tumor volume inhibition at 200 mg/kg, ip administered qd for 5 days per week up to 3 weeks relative to control; format: functional; design: scale not given: the % may be the effect or the level left; settings: route intraperitoneal; summary of the method: as §1
[9] = molecular target: T1, Poly [ADP-ribose] polymerase 1; test: Inhibition of PARP-1-mediated PARylation in H2O2-induced human HeLa cells preincubated for 3 hrs followed by H2O2 addition measured after 5 mins by Draq5 staining-based fluorescence assay; format: cell-based
Summary of the method: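 HeLa cell PARylation assay; EC50 values are the mean of two experiments.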

[10] = Efflux ratio of permeability in human Caco2 cells; format: ADME, cell-based; settings: Caco-2
Summary of the method: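 Bidirectional Caco-2 cell monolayer permeability assay; the efflux ratio was derived from the two transport directions.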

[11] = Half life in human hepatocytes; format: ADME, cell-based, Hepatocyte

T1 sequence (P09874 whole entry): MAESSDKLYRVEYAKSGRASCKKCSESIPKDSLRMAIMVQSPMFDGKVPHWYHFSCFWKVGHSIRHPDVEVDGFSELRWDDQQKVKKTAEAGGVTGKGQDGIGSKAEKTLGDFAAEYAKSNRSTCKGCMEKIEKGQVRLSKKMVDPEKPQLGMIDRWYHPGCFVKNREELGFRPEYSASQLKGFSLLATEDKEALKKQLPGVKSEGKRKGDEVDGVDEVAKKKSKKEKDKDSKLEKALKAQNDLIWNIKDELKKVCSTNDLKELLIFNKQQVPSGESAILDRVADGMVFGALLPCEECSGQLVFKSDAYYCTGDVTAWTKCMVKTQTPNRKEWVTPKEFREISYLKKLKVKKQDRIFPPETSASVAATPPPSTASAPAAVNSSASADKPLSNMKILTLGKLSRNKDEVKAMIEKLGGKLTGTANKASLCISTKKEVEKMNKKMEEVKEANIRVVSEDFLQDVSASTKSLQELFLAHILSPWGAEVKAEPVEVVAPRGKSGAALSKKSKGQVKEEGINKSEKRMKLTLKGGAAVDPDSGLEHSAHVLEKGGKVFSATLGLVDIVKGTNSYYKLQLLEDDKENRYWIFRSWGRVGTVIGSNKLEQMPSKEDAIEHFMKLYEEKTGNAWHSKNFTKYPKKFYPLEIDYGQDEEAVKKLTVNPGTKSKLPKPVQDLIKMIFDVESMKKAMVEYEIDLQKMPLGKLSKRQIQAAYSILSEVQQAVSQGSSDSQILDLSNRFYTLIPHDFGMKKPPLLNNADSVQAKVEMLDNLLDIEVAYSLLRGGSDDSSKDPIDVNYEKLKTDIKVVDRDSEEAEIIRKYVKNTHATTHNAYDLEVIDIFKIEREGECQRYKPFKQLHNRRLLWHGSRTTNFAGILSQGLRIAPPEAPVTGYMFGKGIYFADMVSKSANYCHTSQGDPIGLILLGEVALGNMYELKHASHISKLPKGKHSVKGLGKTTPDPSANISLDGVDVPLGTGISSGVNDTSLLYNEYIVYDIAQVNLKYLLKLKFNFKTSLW

SMILES | pIC50 [1] | also measured
NC(=O)c1ccc(COc2ccccc2C(N)=O)cc1 | 6.09 | –
O=C(CCc1nc2ccccc2c(=O)[nH]1)N1CCN(C(=O)c2cccs2)CC1 | 8.01 | Activity [2]: Not Active; Activity [3]: 10%; pIC50 [4]: 4.76; blood plasma ratio at 1 h [5]: 0.4; remaining at 2 h [6]: 50%; Activity [7]: Non-toxic; Activity [8]: 47%; pEC50 [9]: 6.59; efflux ratio [10]: 5.8; half-life [11]: 9.73 h
Cn1nnc2c(C(N)=O)ncn2c1=O [TEMOZOLOMIDE] | – | pIC50 [4]: 3.92
O=C(CCn1c(=O)[nH]c(=O)c2ccccc21)Nc1ccccc1F | 5.82 | –
O=C(Cc1n[nH]c(=O)c2ccccc12)NCC(c1ccccc1Cl)N1CCCC1 (stereo not drawn) | 5.71 | –
O=C1CN(C(=O)CSc2nc3ccccc3c(=O)[nH]2)c2ccccc2N1 | 6.27 | –
O=C(c1n[nH]c(=O)c2ccccc12)N1CCN(/C=C/c2ccccc2)CC1 | 6.59 | –
NC(=O)C1CCN(C(=O)CCc2nc(O)c3ccccc3n2)CC1 | 6.57 | –
O=C(CN1CCN(C(=O)Cc2n[nH]c(=O)c3ccccc23)CC1)Nc1cccc(F)c1 | 5.96 | –
Cc1ccc(NC(=O)CCn2c(=O)[nH]c(=O)c3ccccc32)c(O)c1 | 6.46 | –
CCN(CC(=O)Cc1c(F)cccc1F)C(=O)Cc1n[nH]c(=O)c2ccccc12 | 6.22 | –
NC(=O)c1ccccc1OCC(=O)N1CC(=O)Nc2cc(C(F)(F)F)ccc21 | 5.97 | –
Cc1ccc(NS(=O)(=O)c2ccc(NC(=O)Cn3c(=O)[nH]c(=O)c4ccccc43)cc2C)c(C)c1 | 5.89 | –
CC(NC(=O)COc1ccccc1C(N)=O)c1ccccc1 (stereo not drawn) | 6.09 | –
O=C1NC(=O)c2ccccc2/C1=C\c1ccc(F)cc1 | 5.60 | –
NC(=O)c1ccc(NC(=O)CCCc2nc3ccccc3c(=O)[nH]2)cc1 | 5.33 | –
NS(=O)(=O)Nc1ccc(NC(=O)CCn2c(=O)[nH]c(=O)c3ccccc32)cc1 | 6.39 | –
Cc1ccc2c(c1)CCCN2C(=O)CCc1nc2ccccc2c(=O)[nH]1 | 5.99 | –
CC(=O)c1ccc(N2CCN(C(=O)COc3ccccc3C(N)=O)CC2)c(F)c1 | 6.55 | –
CC(=O)Nc1ccc(NC(=O)CCn2c(=O)[nH]c(=O)c3ccccc32)cc1 | 6.12 | –
CC(C)NS(=O)(=O)c1ccc(NC(=O)Cc2n[nH]c(=O)c3ccccc23)cc1 | 6.16 | –
CC(NC(=O)Cc1n[nH]c(=O)c2ccccc12)c1ccc2c(c1)CCCC2 (stereo not drawn) | 5.73 | –
O=C(Cc1n[nH]c(=O)c2ccccc12)NCc1ccc(S(=O)(=O)N2CCOCC2)cc1 | 6.22 | –
C=CCOC(=O)N1CCCC(C(=O)N2CCN(C(=O)CCc3nc4ccccc4c(=O)[nH]3)CC2)C1 (stereo not drawn) | 6.52 | –
O=C(Cc1n[nH]c(=O)c2ccccc12)NCCc1ccc2c(c1)OCCO2 | 6.55 | –
O=C1NC(=O)c2ccccc2/C1=C\Nc1ccccc1N1CCCCC1 | 5.92 | –
Cc1oc(C(N)=O)cc1COc1ccccc1C(N)=O | 5.78 | –

Second part, led by results:

pIC50 [1] | SMILES | also measured
7.37 | NC(=O)c1ccccc1OCC(=O)N1CCc2ccccc2C1 | –
7.50 | O=C(CCc1nc2ccccc2c(=O)[nH]1)N1CCN(C(=O)C2CCCNC2)CC1 (stereo not drawn) | –
7.30 | O=C(Cc1n[nH]c(=O)c2ccccc12)NCc1ccc(N2CCOCC2)nc1 | –
6.89 | Cc1c(C(=O)N2CCN(C(=O)CCc3nc4ccccc4c(=O)[nH]3)CC2)oc2ccccc12 | –
6.89 | O=C(CCc1nc2ccccc2c(=O)[nH]1)N1CCN(C(=O)C2CCCO2)CC1 (stereo not drawn) | –
7.55 | O=C(CCc1nc2ccccc2c(=O)[nH]1)N1CCN(C(=O)c2ccco2)CC1 | –
6.72 | O=C1CN(C(=O)CCc2nc3ccccc3c(=O)[nH]2)CCN1 | –
7.25 | O=C(CCc1nc2ccccc2c(=O)[nH]1)N1CCN(C(=O)c2ccc(F)cc2)CC1 | Activity [2]: Not Active; pIC50 [4]: 4.71; blood plasma ratio at 1 h [5]: 0.4; remaining at 2 h [6]: 57%; pEC50 [9]: 6.33; efflux ratio [10]: 6; half-life [11]: 10.3 h
6.96 | O=C(CCc1nc2ccccc2c(=O)[nH]1)N1CCN(C(=O)C2CCCC2)CC1 | –
7.06 | CN(C)CC(C)(C)CN/C=C1/C(=O)NC(=O)c2ccccc21 | –
6.89 | NC(=O)c1ccc(NC(=O)CCn2c(=O)[nH]c(=O)c3ccccc32)cc1 | –
7.17 | O=C(CCc1nc2ccccc2c(=O)[nH]1)N1CCN(C(=O)C2CC2)CC1 | pIC50 [4]: 4.29; pEC50 [9]: 6.15
6.66 | C=CCN1CCCC(C(=O)N2CCN(C(=O)CCc3nc4ccccc4c(=O)[nH]3)CC2)C1 (stereo not drawn) | –
7.06 | CC(=O)c1ccc(NC(=O)CCn2c(=O)[nH]c(=O)c3ccccc32)cc1 | –
7.53 | O=C(CCc1nc2ccccc2c(=O)[nH]1)N1CCN(C(=O)c2ccc[nH]2)CC1 | pIC50 [4]: 4.74; pEC50 [9]: 6.06
